Experimental data: ChEMBL document CHEMBL3407377, “Synthesis and pharmacological evaluation of benzannulated derivatives as potent and selective sigma-1 protein ligands” (Eur J Med Chem, 2015)

Experiments:
[1] = Ratio of IC50 for human SY5Y cells to Ki for sigma 1 receptor in human Jurkat cells
Summary of the method: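 Selectivity index was calculated as the SY5Y cytotoxicity IC50 divided by the S1R Ki. The IC50 came from a colorimetric MTT viability assay on human neuroblastoma SY5Y cells dosed up to 100 μM. The Ki came from [3H](+)-pentazocine competition binding on Jurkat cell membranes.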

[2] = biological target: Sigma non-opioid intracellular receptor 1 (Homo sapiens, UniProt Q99720); test: Displacement of [3H](+)Pentazocine from sigma 1 receptor in human Jurkat cells after 120 mins by liquid scintillation counting analysis; format: cell-based
Sigma non-opioid intracellular receptor 1, sequence (Q99720 whole entry): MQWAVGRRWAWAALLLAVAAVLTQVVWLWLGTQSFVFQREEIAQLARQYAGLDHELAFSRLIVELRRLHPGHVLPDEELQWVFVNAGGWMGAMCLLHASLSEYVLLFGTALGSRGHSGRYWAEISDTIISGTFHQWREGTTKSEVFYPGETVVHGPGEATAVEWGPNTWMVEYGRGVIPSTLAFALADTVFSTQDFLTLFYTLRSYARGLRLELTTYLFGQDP

Jurkat = test: Selectivity ratio of Ki for sigma2 receptor in human Jurkat cells to Ki for sigma1 receptor human Jurkat cells; format: cell-based
Summary of the method: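 Both affinities came from radioligand competition on Jurkat cell membranes. S1R used [3H](+)-pentazocine. S2R used [3H]-DTG with excess unlabelled (+)-pentazocine. Ki values were derived from IC50s, and the ratio was calculated as Ki(S2R)/Ki(S1R).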

[3] = Cytotoxicity against human SH-SY5Y cells assessed as cell viability after 72 hrs by MTT assay; format: cell-based
Summary of the method: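 Human neuroblastoma SY5Y cells were exposed to a range of concentrations up to 100 μM. Viability was read by colorimetric MTT assay, and the IC50 was taken from it.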

SMILES	Ki [2] [µM]	Ratio [1]	Ratio Ki (Jurkat)	IC50 [3] [µM]
O=C1COc2ccc(Br)cc2N1CCCN1Cc2ccccc2C1	> 0.1	–	–	> 100
CN(CCCn1c(=O)sc2ccc(Br)cc21)Cc1ccccc1	0.0031	8417	35	26.5
CN(CCCn1c(=O)sc2cc(Br)ccc21)Cc1ccccc1	0.0006	23250	48	13.2
CN(CCCn1c(=O)oc2cc(Br)ccc21)Cc1ccccc1	0.0009	63291	37	58.8
O=c1sc2cc(Br)ccc2n1CCCN1Cc2ccccc2C1	0.0057	5471	–	31.4
CN(CCCn1c(=O)oc2ccccc21)Cc1ccccc1	> 0.1	–	–	> 100
CN(CCCn1c(=O)oc2ccc(Cl)cc21)Cc1ccccc1	0.0064	15500	16	> 100
O=c1oc2cc(Br)ccc2n1CCCN1Cc2ccccc2C1	> 0.1	–	–	> 100
CN(CCCN1C(=O)[C@@H]2Cc3ccccc3CN2C1=O)Cc1ccccc1	–	–	–	> 100
Cn1c(=O)n(CCCN2Cc3ccccc3C2)c2ccccc21	> 0.1	–	–	> 100
O=c1oc2ccccc2n1CCCN1Cc2ccccc2C1	> 0.1	–	–	> 100
CN(CCCn1c(=O)sc2ccccc21)Cc1ccccc1	0.0103	973	–	10
O=C1[C@@H]2Cc3ccccc3CN2C(=O)N1CCCN1Cc2ccccc2C1	0.0053	–	78	–

Continued, in another order:

Ki [2] [µM]	SMILES	Ratio [1]	Ratio Ki (Jurkat)	IC50 [3] [µM]
0.0012	CN(CCCn1c(=O)oc2ccc(Br)cc21)Cc1ccccc1	11463	13	14.2
> 0.1	CN(CCCN1C(=O)COc2ccc(Br)cc21)Cc1ccccc1	–	–	13.4
0.0047	CN(CCCn1c(=O)sc2ccc(Cl)cc21)Cc1ccccc1	2124	35	9.9
0.0303	O=c1sc2ccccc2n1CCCN1Cc2ccccc2C1	>3000	–	> 100
> 0.1	CN(CCCn1c(=O)n(C)c2ccccc21)Cc1ccccc1	–	–	73.8
> 0.1	Cc1nc2ccccc2n1CCCN(C)Cc1ccccc1	–	–	50.2
0.0022	CN(CCCN1C(=O)CSc2ccc(Br)cc21)Cc1ccccc1	8631	22	18.7
